Hits are enriched below; roughly 1.9% of the tested compounds scored in any of these assays.
CHRM5 antagonist: blocks acetylcholine activation of human M5 receptor; P08912; CHO-hM5 cells, Fluo-8 calcium fluorescence, ACh EC80; inhibition, % at 3 µM; 360,000 tested, 0.59% active; AID 624040;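 active = inhibition above a per-plate cutoff, the mean of that plate's test compounds plus 3 SD, cut at about 27% in these data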
M4 antag: CHRM4 antagonism in calcium assay. 360,000 tested, 0.73% active. P08173. CHO-hM4 cells, ACh EC80, Fluo-8 calcium fluorescence. inhibition, % at 3 µM. AID 624125;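 active = inhibition above its plate's cutoff, the mean inhibition of sample wells plus 3 SD, cut at about 27% in these data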
Target sequence (P08173 whole entry, looked up): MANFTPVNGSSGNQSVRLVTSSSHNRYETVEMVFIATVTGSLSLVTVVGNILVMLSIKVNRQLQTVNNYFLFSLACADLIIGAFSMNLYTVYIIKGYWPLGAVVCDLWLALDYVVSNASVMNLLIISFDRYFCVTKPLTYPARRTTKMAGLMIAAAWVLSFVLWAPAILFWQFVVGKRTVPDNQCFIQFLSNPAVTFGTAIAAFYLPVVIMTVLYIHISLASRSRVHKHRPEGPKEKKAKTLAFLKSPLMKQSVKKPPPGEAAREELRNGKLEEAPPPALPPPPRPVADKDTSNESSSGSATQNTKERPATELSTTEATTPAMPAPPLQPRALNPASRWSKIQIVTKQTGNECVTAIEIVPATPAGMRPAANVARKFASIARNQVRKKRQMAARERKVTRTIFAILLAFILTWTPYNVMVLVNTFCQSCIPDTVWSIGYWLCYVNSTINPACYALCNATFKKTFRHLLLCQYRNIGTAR
M5 ag: agonists of human muscarinic M5 receptor (CHRM5); CHO-K1 hM5 cells, Fluo-8 calcium fluorescence; 0% DMSO wells, 100% maximal acetylcholine response; 360,000 tested, 0.19% active; AID 624037; P08912; activation, % at 3 µM;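 active = activation above the run's mean over test compounds plus 3 SD, cut at about 23% in these data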;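 also: signal is peak over basal fluorescence ratio across the kinetic read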
M4 ag: agonists of human muscarinic M4 receptor (CHRM4); P08173; CHO-K1 hM4/Gqi5, Fluo-8 calcium fluorescence; vehicle 0%, full acetylcholine response 100%; activation, % at 3 µM; 360,000 tested, 0.14% active;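 active = activation above the run mean over all test wells plus 3 SD, cut at about 32% in these data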;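 also: peak over basal fluorescence ratio per well then scaled between controls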
M5 PAM: potentiates acetylcholine response at human M5 receptor. CHO-K1 hM5, Fluo-8 calcium, ACh EC20 PAM; 0% = ACh EC20, 100% = ACh EC100. activation, % at 3 µM. 360,000 tested, 0.3% active. AID 624038;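 active = activation above the run cutoff, the mean activation of all test compounds plus 3 SD, cut at about 18% in these data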
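Assay system: CHO-K1 hM5 cells / Incubation: Fluo-8 loading 80 min at 37 °C plus 30 min room temperature / Technique: Fluo-8 calcium dye fluorescence, kinetic read / Repeats: single replicate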
M4 PAM: positive allosteric modulators of human muscarinic M4 receptor. P08173. CHO-K1 hM4/Gqi5, Fluo-8 calcium fluorescence, ACh EC20; 0% = ACh EC20, 100% = maximal ACh. activation, % at 3 µM. 360,000 tested, 0.4% active. AID 624126;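 active = activation above its plate's cutoff, the mean activation of sample wells plus 3 SD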
A number is an active result.

Screening CC1(C(=O)NS(=O)(=O)c2cccc(OC(F)F)c2)CCN1C(=O)Cc1ccsc1 (stereo not given) returned CHRM5 antagonist inactive, M4 antag inactive, M5 ag inactive, M4 ag inactive, M5 PAM inactive and M4 PAM inactive.
`CCC1CCCCN1C/C=C/c1ccccc1[N+](=O)[O-]` (stereo not given) gave CHRM5 antagonist 55, M4 antag 54, M5 ag inactive, M4 ag inactive, M5 PAM inactive and M4 PAM inactive.
For CC(C)CCOc1cccc(OCC(=O)Nc2ccncc2)c1 the results were CHRM5 antagonist 32.7, M4 antag inactive, M5 ag inactive, M4 ag inactive, M5 PAM inactive and M4 PAM inactive.
`O=c1oc2cc(O)ccc2cc1S(=O)(=O)c1ccccc1` gave CHRM5 antagonist inactive, M4 antag inactive, M5 ag inactive, M4 ag inactive, M5 PAM inactive and M4 PAM inactive.
For C=CCc1cccc(/C=N/n2cnnc2)c1O the results were CHRM5 antagonist inactive, M4 antag inactive, M5 ag inactive, M4 ag inactive, M5 PAM inactive and M4 PAM 41.
Screening Cc1cc(N2CCCC2)ccc1/C=C1\NC(=S)N(C)C1=O returned CHRM5 antagonist inactive, M4 antag inactive, M5 ag 42.0, M4 ag inactive, M5 PAM inactive and M4 PAM inactive.
Screening COCCCn1c(SCC(=O)NC(C)C)nnc1-c1ccccc1 returned CHRM5 antagonist inactive, M4 antag inactive, M5 ag inactive, M4 ag inactive, M5 PAM 19 and M4 PAM inactive.
Screening CCCCNC(=O)C1C(c2ccc(C(F)(F)F)cc2)=Nc2ccccc2N1C(=O)c1ccc2nc(C)[nH]c2c1 (stereo not given) returned CHRM5 antagonist inactive, M4 antag inactive, M5 ag inactive, M4 ag inactive, M5 PAM inactive and M4 PAM inactive.
`Cc1occc1C(=O)N1CCCC(CCC(=O)NCc2ccc(F)c(F)c2)C1` (stereo not given) gave CHRM5 antagonist inactive, M4 antag inactive, M5 ag inactive, M4 ag inactive, M5 PAM inactive and M4 PAM inactive.
For CCOc1ccc(NC(C(=O)Nc2cccc(C(C)=O)c2)c2ccccc2)cc1 (stereo not given) the results were CHRM5 antagonist inactive, M4 antag inactive, M5 ag inactive, M4 ag inactive, M5 PAM inactive and M4 PAM inactive.
For CC(=O)c1cccc(NC(=O)Nc2ccc3c(c2)N(C)C(=O)CS3)c1 the results were CHRM5 antagonist 30, M4 antag inactive, M5 ag inactive, M4 ag inactive, M5 PAM inactive and M4 PAM inactive.
CN(C)CC/C=C1\c2ccc(F)cc2Sc2cc(F)c(Cl)cc21 was read as CHRM5 antagonist 99, M4 antag 99, M5 ag inactive, M4 ag inactive, M5 PAM inactive and M4 PAM inactive.
Screening Oc1c(C(c2ccccc2)N2CCCCC2)ccc2ccccc12 (stereo not given) returned CHRM5 antagonist inactive, M4 antag inactive, M5 ag inactive, M4 ag inactive, M5 PAM inactive and M4 PAM inactive.
O=C(c1cccs1)N1CCc2ccccc2C1 was read as CHRM5 antagonist inactive, M4 antag inactive, M5 ag inactive, M4 ag inactive, M5 PAM inactive and M4 PAM inactive.
Cc1ccc(NC2CCCN(C(=O)C3CCCCC3)C2)cc1C (stereo not given) was read as CHRM5 antagonist inactive, M4 antag inactive, M5 ag inactive, M4 ag inactive, M5 PAM 21 and M4 PAM inactive.
For C=CCNc1ncnc2c1ncn2[C@H]1CN(Cc2cccc3ccccc23)C[C@@H](CO)O1 the results were CHRM5 antagonist inactive, M4 antag inactive, M5 ag inactive, M4 ag inactive, M5 PAM inactive and M4 PAM inactive.
CCCn1c(SCC(=O)Nc2ccc(OCC)cc2)nnc1C(C)C was read as CHRM5 antagonist inactive, M4 antag inactive, M5 ag inactive, M4 ag inactive, M5 PAM 19 and M4 PAM inactive.
For O=C(NCCc1ccccc1)C(=O)c1cn(CC(=O)N2CCCC2)c2ccccc12 the results were CHRM5 antagonist 27.3, M4 antag inactive, M5 ag inactive, M4 ag inactive, M5 PAM inactive and M4 PAM inactive.
Screening Cc1ccc(S(=O)(=O)N2[C@H](CC(=O)Oc3ccccc3)OC[C@@H]2C(C)C)cc1 returned CHRM5 antagonist inactive, M4 antag inactive, M5 ag inactive, M4 ag inactive, M5 PAM inactive and M4 PAM inactive.
`CN1CCN(C2=CC3=CC(=C(C#N)C#N)CCC3CC2)CC1` (stereo not given) gave CHRM5 antagonist 72, M4 antag 71, M5 ag 492, M4 ag 538, M5 PAM inactive and M4 PAM inactive.
`Cc1ccc(NC(=O)c2cc([N+](=O)[O-])ccc2N2CCOCC2)cc1C` gave CHRM5 antagonist inactive, M4 antag inactive, M5 ag inactive, M4 ag inactive, M5 PAM inactive and M4 PAM inactive.
`Cc1ccc(NC(=O)COC(=O)CCc2nc3ccccc3c(=O)[nH]2)c(Br)c1` gave CHRM5 antagonist inactive, M4 antag inactive, M5 ag inactive, M4 ag inactive, M5 PAM inactive and M4 PAM 25.
`C=C(C)CSc1nncn1/N=C/c1ccc(OC)cc1` gave CHRM5 antagonist inactive, M4 antag inactive, M5 ag inactive, M4 ag inactive, M5 PAM inactive and M4 PAM 30.
`O=C1c2ccccc2C(Nc2cccnc2)N1Cc1ccccc1Cl` (stereo not given) gave CHRM5 antagonist inactive, M4 antag inactive, M5 ag inactive, M4 ag inactive, M5 PAM inactive and M4 PAM inactive.
For O=C(CCC1CCCC1)NCc1cccs1 the results were CHRM5 antagonist inactive, M4 antag inactive, M5 ag inactive, M4 ag inactive, M5 PAM inactive and M4 PAM 20.
For COc1ccc(Cl)cc1Cn1c(C)c(C(=O)NCc2ccc(C#N)cc2)sc1=O the results were CHRM5 antagonist inactive, M4 antag inactive, M5 ag inactive, M4 ag inactive, M5 PAM inactive and M4 PAM inactive.
`CCOC(=O)/C(C(=Nc1ccccc1)Nc1ccccc1)=C(\C)O` gave CHRM5 antagonist inactive, M4 antag inactive, M5 ag inactive, M4 ag inactive, M5 PAM inactive and M4 PAM inactive.
